Only some compounds are listed: those with a hit (about 4% of all), similar ones and a draw of the others.
OX1R antag-1: blocks the human orexin 1 receptor; O43613; CHO/OX1R cells, Fluo-8 calcium fluorescence, orexin A; inhibition, % at 5 µM; hit rate 0.43% among 330,000; AID 434989;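 active = inhibition above its plate's threshold, mean inhibition of all tested compounds on the plate plus 3 SD, cut at about 37% in these data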;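 note: 0% = orexin A challenge wells and 100% = SB-334867-A antagonist wells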
TAAR1 ag: human TAAR1 agonism; Q96RJ0; CHO RD-HGA16 TAAR1, Fluo-8 calcium fluorescence; vehicle wells 0%, saturating PEA agonist 100%; activation, % at 3 µM; hit rate 0.99% among 360,000; AID 624467;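 active = activation above the mean activation of all test compounds in the run plus 3 SD, cut at about 38% in these data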
Target sequence (Q96RJ0 whole entry, looked up): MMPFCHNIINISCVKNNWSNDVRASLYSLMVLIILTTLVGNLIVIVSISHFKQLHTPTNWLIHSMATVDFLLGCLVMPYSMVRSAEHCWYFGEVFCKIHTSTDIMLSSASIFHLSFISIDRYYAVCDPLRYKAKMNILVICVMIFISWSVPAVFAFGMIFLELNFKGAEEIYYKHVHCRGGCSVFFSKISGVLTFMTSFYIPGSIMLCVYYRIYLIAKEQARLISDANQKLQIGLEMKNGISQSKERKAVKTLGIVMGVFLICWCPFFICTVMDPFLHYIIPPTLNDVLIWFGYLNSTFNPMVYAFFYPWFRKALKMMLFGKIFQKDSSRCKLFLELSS
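Benchmarks: low control DMSO, high control PEA (EC100); System: CHO RD-HGA16 cells carrying human TAAR1 plus Gα16; Detection: Fluo-8 fluorescence, 5 s baseline then 140 s kinetic read; Schedule: 17-24 h plating, Fluo-8 75 min 37 °C, 30 min RT; Read-out basis: % activation from peak over basal fluorescence ratio, DMSO-to-PEA scaled.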
OX1R antag-2: antagonists of human orexin 1 receptor (OX1R); inhibition, % at 6.6 µM; hit rate 1.8% among 330,000; AID 485270; OX1R-expressing cells, FRET antagonist read-out; in the data active = inhibition mostly above about 38%, no sharp cut-off; inactive = mostly below about 40%;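 note: 0% = agonist challenge alone and 100% = reference antagonist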
CHO parental Ca: counter-screen: ATP calcium response change in parental CHO cells | parental CHO-K1, ATP-induced calcium, Fluo-8 fluorescence | inhibition, % at 5.6 µM | hit rate 0.63% among 330,000 | AID 463079;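 active = inhibition above that plate's mean sample inhibition plus 3 SD, cut at about 26% in these data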;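 note: 0% = ATP-challenged DMSO wells and 100% = DMSO wells without ATP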
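Assay system: parental CHO cells; Read-out basis: percent inhibition of ATP-evoked calcium rise, normalized to controls; Benchmarks: ATP and no-ATP DMSO wells; Compound dosing: single nominal dose of 5.6 µM per compound; Signal: Fluo-8 calcium dye fluorescence; Also added: ATP as calcium-mobilizing challenge; Repeats: singlicate.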
TAAR1 antagonist: human TAAR1 antagonism. Q96RJ0. CHO RD-HGA16 TAAR1, Fluo-8 calcium fluorescence, antagonist. inhibition, % at 3 µM. hit rate 1.5% among 360,000. AID 624466;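 active = inhibition above a per-plate cutoff, the mean inhibition of test compounds on that plate plus 3 SD, cut at about 49% in these data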;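 note: 0% = DMSO plus EC80 beta-PEA response and 100% = DMSO alone without agonist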
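Test system: RD-HGA16 CHO cells with stable hTAAR1 and Gα16 / Probe or stimulus: EC80 β-phenethylamine stimulus / Times: seeding 17-24 h prior, 75-min 37 °C, 30-min RT dye loading / Detection: Fluo-8 calcium-sensitive fluorescence / Read-out basis: % inhibition scaled between DMSO and EC80 PEA controls / Repeats: singlicate, one well per test compound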
Starred values were filed as active, the others as inactive; / = not tested or not shown.

SMILES | OX1R antag-1 | TAAR1 ag | OX1R antag-2 | CHO parental Ca | TAAR1 antagonist
COCCn1c(-c2ccc(Br)cc2)csc1=Nc1cccnc1 | -15 | -3 | 12 | -3 | -21
COc1ccc(OC)c(S(=O)(=O)N2CCC(C(=O)Nc3ccc(C)c(C)c3)CC2)c1 | -5 | 31 | 9 | 11 | 61*
COc1ccc2nc(Nc3ccccc3OC)sc2c1 | -32 | -3 | 14 | -12 | 6
O=C(COC(=O)/C=C/c1ccco1)NCc1ccco1 | 4 | 1 | 7 | -9 | 16
O=C(CN1C(=O)S/C(=C\C=C\c2ccccc2)C1=O)N1CCOCC1 | -11 | 16 | 8 | -5 | -3
CN(Cc1ccc(OC(F)F)cc1)C(=O)c1cccc(S(=O)(=O)N2CCN(c3ccccc3)CC2)c1 | / | 9 | / | / | 75*
CCNC(=O)N1CCN(c2ccc(N3CCN(Cc4ccccc4)[C@H](C)C3)c(C)c2)[C@@H](C)C1 | / | 0 | / | / | -8
CC(=O)Nc1ccc(Nc2c3c4c(cccc4n(C)c2=O)C(=O)c2ccccc2-3)cc1 | -16 | 7 | 28 | -15 | 6
O=[N+]([O-])c1cccc(C2NCC(c3ccccc3Cl)c3c2[nH]c2ccccc32)c1 (stereo not drawn) | 53* | 14 | 18 | 50* | 15
O=C(Cc1coc2ccc3ccccc3c12)NC1CCCc2ccccc21 (stereo not drawn) | -2 | -2 | 66* | -36 | 1
O=C(OCc1cc(=O)oc2cc(O)ccc12)c1cc(S(=O)(=O)N2CCOCC2)ccc1F | -8 | 6 | 25 | 17 | 30
OC1(c2ccc(OC(F)F)cc2)CSC(=Nc2cccnc2)N1Cc1ccco1 (stereo not drawn) | / | 10 | / | / | 57*
COc1ccc(-c2csc(NC(=S)NC(=O)c3cccs3)n2)cc1OC | / | 4 | / | / | 50*
O=C(CSc1cccs1)Nc1ccc2ccccc2c1 | 6 | 4 | 41* | -19 | 13
CC(C)(C)OC1NS(=O)(=O)OCC1NCOC(Cl)(Cl)Cl (stereo not drawn) | -11 | 0 | 26 | 4 | 5
CC(C)(C)[C@H]1COC(=O)[C@H](NC(=O)OCC2c3ccccc3-c3ccccc32)C/C=C\C[C@@H](CC(=O)N(CCO)Cc2ccccc2)C(=O)N1 | -28 | 19 | 1 | -13 | 51*
O=C(Nc1ccccc1C(=O)Nc1nnc(C(F)(F)F)s1)c1ccccc1 | 54* | 6 | 72* | 59* | 34
CCN(CC)C(=S)Nc1ccc2nc3n(c(=O)c2c1)CCCCC3 | -21 | 1 | 15 | -13 | -20
COc1cc(-c2cc(C(=O)N3CCN(c4ccccn4)CC3)c3ccccc3n2)cc(OC)c1OC | -16 | 16 | 13 | -14 | 50*
O=C(NCCOc1ccccc1)C1CCC(=O)N(CCCN2CCCC2=O)C1 (stereo not drawn) | -3 | 2 | 11 | -8 | 2
CCCc1cc(C(=O)Nc2ccc(C(C)=O)cc2)no1 | -12 | 0 | 12 | 28* | 10
CC1(C)CC(=O)C(C=NCCc2ccccn2)=C(O)C1 | 3 | 16 | 3 | -4 | -7
CN(C)c1ncc(S(=O)(=O)c2ccccc2)c(-c2ccc(Cl)cc2Cl)n1 | -13 | 8 | 53* | 4 | 23
CCOC(=O)c1oc2cc(O)c(CC)cc2c(=O)c1-c1cscn1 | -15 | 1 | 10 | -16 | 7
Cc1ccc(S(=O)(=O)NNC(=O)c2sccc2-n2cccc2)cc1 | -16 | 0 | 12 | -6 | 6
SMILES | OX1R antag-1 | TAAR1 ag | OX1R antag-2 | CHO parental Ca | TAAR1 antagonist
CC(C(=O)Nc1cccnc1)c1ccc([N+](=O)[O-])cc1 (stereo not drawn) | -3 | 18 | 12 | -9 | -15
O=c1oc(Nc2cccc(F)c2)nc2ccccc12 | -5 | 8 | 22 | 4 | -13
Oc1ccc(Br)cc1-c1cc(-c2ccc(Cl)cc2)n[nH]1 | 24 | 8 | 24 | 50* | 22
Cc1ccc(NC(=O)c2nc(S(=O)(=O)Cc3ccccc3C)ncc2Cl)cc1C | 25 | -2 | 34 | 40* | 1
O=C(Nc1ccc(Cc2ccncc2)cc1)c1ccc(S(=O)(=O)N2CCCC2)cc1 | / | 22 | / | / | 57*
CCNc1ccc(C(=O)OCC(=O)NCCN2C(=O)CSC2=O)cc1[N+](=O)[O-] | 5 | 2 | 68* | -8 | -2
CC(C)C[C@H]1CN([C@@H](Cc2ccccc2)CN2CCC[C@H]2CN2C(=O)C(=O)NC[C@@H]2Cc2ccccc2)C(=O)C(=O)N1CC1CCCCCC1 | / | -1 | / | / | -8
Cc1ccc(S(=O)(=O)NCCNc2ccc(Br)c(C)c2)cc1 | 25 | 6 | 13 | 37* | -6
Cc1nc(-c2cccc(NC(=O)c3ccc(Br)o3)c2)cs1 | / | 3 | / | / | 10
Nc1nc(Nc2ccccc2F)sc1C(=O)c1ccccc1 | -32 | 48* | 16 | -22 | -15
COC(=O)C1=C(C)N(Cc2cccc(C(F)(F)F)c2)C(=NCc2ccc3c(c2)OCO3)NC1c1cccc(Cl)c1 (stereo not drawn) | / | 34 | / | / | 28
C=CCn1c(SC)nnc1-c1cccc([N+](=O)[O-])c1 | -3 | -1 | 53* | -7 | 5
Cc1cccc(C(=O)N2CCc3cc(-c4nc(NC(=O)CN5CCCC5)sc4C)ccc32)c1 | -32 | -1 | 15 | -15 | -22
Cc1ccc(CNC(=O)C2COc3ccccc3O2)cc1 (stereo not drawn) | -8 | 1 | 5 | -4 | -16
COc1ccc(CCn2c(=N)c(C(=O)NC3CCCC3)cc3c(=O)n4ccccc4nc32)cc1 | -30 | 1 | 29 | -21 | -20
COCC(=O)N(C)C[C@H]1Oc2ncc(Br)cc2C(=O)N([C@@H](C)CO)C[C@H]1C | / | 5 | / | / | 1
O=C(NCC(c1ccco1)N1CCCCC1)c1ccc([N+](=O)[O-])s1 (stereo not drawn) | -36 | 2 | 56* | -22 | -8
O=S(=O)(CCc1nc2ccccc2o1)c1ccc2ccccc2c1 | 2 | 8 | 45* | -12 | 9
OC1CCC(Nc2ccn3nc(-c4cccc(OCc5ccccc5)c4)cc3n2)CC1 (stereo not drawn) | / | 15 | / | / | 53*
O=C(C(=O)N1CCN(S(=O)(=O)c2ccc(OC(F)(F)F)cc2)CC1)c1cccc(C(F)(F)F)c1 | / | -2 | / | / | -8
O=C(NC1CC1)C1CCN(c2ncnc3c2sc2cccc(F)c23)CC1 | -11 | 1 | 68* | -12 | 0
NC1=NC(=O)/C(=C/c2cn(CCC(=O)O)nc2-c2ccc(Cl)cc2)S1 | -10 | 6 | 33 | 3 | -5
Cc1cc(-c2ccc(C)c(S(=O)(=O)NCCCN3CCN(c4ccccc4F)CC3)c2)on1 | 67* | 7 | 40 | 61* | 19
COc1cc(/C=N/NC(=O)Cc2nnc(N)s2)cc(OC)c1OC | 1 | 4 | 9 | 1 | -24
